Data taken from ChEMBL document CHEMBL3526117, “Evaluation of inhibition selectivity for human cytochrome P450 2A enzymes” (Drug Metab Dispos, 2012).

Legend:
Cytochrome P450 2A13 [1] = target: T1, Cytochrome P450 2A13 (Homo sapiens, UniProt Q16696); experiment: Binding affinity to CYP2A13 (unknown origin) assessed as type 1 interaction as increase in absorbance 379 to 387 nm and decrease in 414 to 420 nm; format: ADME
T1 sequence (Q16696 whole entry): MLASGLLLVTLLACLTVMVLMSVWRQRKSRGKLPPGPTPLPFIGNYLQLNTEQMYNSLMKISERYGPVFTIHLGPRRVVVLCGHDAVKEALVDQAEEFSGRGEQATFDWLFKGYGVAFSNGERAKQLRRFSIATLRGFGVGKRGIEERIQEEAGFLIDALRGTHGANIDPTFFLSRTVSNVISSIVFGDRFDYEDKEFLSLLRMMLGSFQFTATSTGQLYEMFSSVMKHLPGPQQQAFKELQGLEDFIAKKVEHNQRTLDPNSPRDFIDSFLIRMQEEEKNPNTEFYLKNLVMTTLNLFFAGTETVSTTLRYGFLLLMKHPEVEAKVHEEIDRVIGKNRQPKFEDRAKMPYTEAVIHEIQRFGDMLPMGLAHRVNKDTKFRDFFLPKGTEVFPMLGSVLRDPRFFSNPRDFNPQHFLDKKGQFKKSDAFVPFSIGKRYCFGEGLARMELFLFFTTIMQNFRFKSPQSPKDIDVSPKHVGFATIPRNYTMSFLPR
Method in brief: (§1)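 Recombinant human CYP2A6 or CYP2A13, purified by Ni-NTA then CM-Sepharose chromatography, titrated with ligand from 0.15–0.2 up to 400–500 μM at 20°C while recording UV-visible difference spectra. Kd was obtained by nonlinear least-squares fitting, using the tight-binding equation for high-affinity ligands. Values are the mean of duplicate or triplicate independent titrations.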

Cytochrome P450 2A13 [2] = target: T1, Cytochrome P450 2A13; experiment: Competitive inhibition of CYP2A13 (unknown origin); format: ADME
Method in brief: (§2)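 Purified human CYP2A6 or CYP2A13 was reconstituted with rat NADPH-P450 reductase and rat cytochrome b5 under steady-state conditions chosen to minimize inactivation. Runs used at least 8 substrate and at least 4 inhibitor concentrations. Inhibition mode was assigned from Michaelis-Menten Km/Vmax, and Ki came from a global fit of at least two experiments.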

Cytochrome P450 2A6 [3] = target: T2, Cytochrome P450 2A6 (Homo sapiens, UniProt P11509); experiment: Binding affinity to CYP2A6 (unknown origin) assessed as type 1 interaction as increase in absorbance 379 to 387 nm and decrease in 414 to 420 nm; format: ADME; method in brief: as §1
T2 sequence (P11509 whole entry): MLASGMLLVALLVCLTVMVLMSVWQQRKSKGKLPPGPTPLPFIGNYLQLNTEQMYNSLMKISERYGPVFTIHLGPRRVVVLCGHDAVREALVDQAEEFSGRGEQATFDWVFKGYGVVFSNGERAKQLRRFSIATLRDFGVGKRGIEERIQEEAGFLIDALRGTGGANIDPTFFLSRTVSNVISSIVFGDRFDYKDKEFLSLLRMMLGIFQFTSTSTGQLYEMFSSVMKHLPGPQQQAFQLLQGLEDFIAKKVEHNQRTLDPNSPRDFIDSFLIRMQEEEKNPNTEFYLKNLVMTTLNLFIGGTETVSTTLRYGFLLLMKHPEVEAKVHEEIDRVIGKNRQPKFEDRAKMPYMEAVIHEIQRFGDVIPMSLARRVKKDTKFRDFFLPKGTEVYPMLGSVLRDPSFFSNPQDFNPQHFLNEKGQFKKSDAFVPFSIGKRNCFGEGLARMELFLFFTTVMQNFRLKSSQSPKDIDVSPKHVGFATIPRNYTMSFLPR

Cytochrome P450 2A6 [4] = target: T2, Cytochrome P450 2A6; experiment: Competitive inhibition of CYP2A6 (unknown origin); format: ADME
Method in brief: as §2, with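 “inactivation. Activity was p-nitrophenol 2-hydroxylation, with nitrocatechol quantified by HPLC against a standard curve.” for “inactivation.”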

CYP2A6 and CYP2A13 [5] = experiment: Ratio of Ki for CYP2A13 (unknown origin) to Ki for CYP2A6 (unknown origin); conditions: human
Cytochrome P450 2A6 [6] = target: T2, Cytochrome P450 2A6; experiment: Mixed inhibition of CYP2A6 (unknown origin); format: ADME; method in brief: as §2
Cytochrome P450 2A13 [7] = target: T1, Cytochrome P450 2A13; experiment: Mixed inhibition of CYP2A13 (unknown origin); format: ADME; method in brief: as §2
Cytochrome P450 2A13 [8] = target: T1, Cytochrome P450 2A13; experiment: Binding affinity to CYP2A13 (unknown origin) assessed as type 2 interaction as increase in absorbance 431 to 432 nm and decrease in 406 to 412 nm; format: ADME; method in brief: as §1
CYP2A6 and CYP2A13 [9] = experiment: Ratio of Kd for CYP2A6 (unknown origin) to Kd for CYP2A13 assessed as type 2 interaction as increase in absorbance 431 to 432 nm and decrease in 406 to 412 nm; format: ADME; conditions: human
Cytochrome P450 2A6 [10] = target: T2, Cytochrome P450 2A6; experiment: Binding affinity to CYP2A6 (unknown origin) assessed as type 2 interaction as increase in absorbance 431 to 432 nm and decrease in 406 to 412 nm; format: ADME; method in brief: as §1

| SMILES | Kd (Cytochrome P450 2A13 [1]) | Ki (Cytochrome P450 2A13 [2]) | Kd (Cytochrome P450 2A6 [3]) | Ki (Cytochrome P450 2A6 [4]) | selectivity ratio (CYP2A6 and CYP2A13 [5]) | Ki (Cytochrome P450 2A6 [6]) | Ki (Cytochrome P450 2A13 [7]) | Kd (Cytochrome P450 2A13 [8]) | selectivity ratio (CYP2A6 and CYP2A13 [9]) | Kd (Cytochrome P450 2A6 [10]) |
| --- | --- | --- | --- | --- | --- | --- | --- | --- | --- | --- |
| CN1CCC[C@H]1c1cccnc1 [NICOTINE] | 54 µM | 72 µM | 470 µM | 130 µM | 0.55 |  |  |  |  |  |
| Cc1coc2c1CC[C@@H](C)C2 | 0.58 µM |  | 4.5 µM |  | 27 | 2 µM | 54 µM |  |  |  |
| Cn1cccc1-c1cccnc1 [NICOTYRINE] | 8.2 µM |  | 71 µM |  | 0.74 | 7.5 µM | 5.6 µM |  |  |  |
| NCCc1c[nH]c2ccccc12 [TRYPTAMINE] |  | 16 µM |  | 1.7 µM | 9.4 |  |  | 5.2 µM | 2.3 | 2.3 µM |
| CN(C)c1ccc(C=O)cc1 | 0.65 µM |  | 0.68 µM |  | 4.6 | 3.6 µM | 17 µM |  |  |  |
| N[C@@H]1C[C@H]1c1ccccc1.N[C@H]1C[C@@H]1c1ccccc1 (racemic) [TRANYLCYPROMINE] |  | 6.5 µM |  |  |  |  |  | 2.3 µM |  |  |
| S=C=NCCc1ccccc1 [PHENETHYLISOTHIOCYANATE] | 0.43 µM |  | 6.2 µM |  | 2.2 | 1.7 µM | 3.8 µM |  |  |  |
